Bioassay records as filed in PubChem BioAssay.
ABCG2 inh – human ABCG2 inhibition, ABCB1 as counter-screen; inhibition, % at 6.6 µM; Q9UNQ0; AID 1325; hit rate 0.1% among 190,000; IgMXP3 cells, JC-1 efflux, flow cytometry;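 active = inhibition above 80%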;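 also: 0% = DMSO and 100% = nicardipine control wells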
Target sequence (Q9UNQ0 whole entry, looked up): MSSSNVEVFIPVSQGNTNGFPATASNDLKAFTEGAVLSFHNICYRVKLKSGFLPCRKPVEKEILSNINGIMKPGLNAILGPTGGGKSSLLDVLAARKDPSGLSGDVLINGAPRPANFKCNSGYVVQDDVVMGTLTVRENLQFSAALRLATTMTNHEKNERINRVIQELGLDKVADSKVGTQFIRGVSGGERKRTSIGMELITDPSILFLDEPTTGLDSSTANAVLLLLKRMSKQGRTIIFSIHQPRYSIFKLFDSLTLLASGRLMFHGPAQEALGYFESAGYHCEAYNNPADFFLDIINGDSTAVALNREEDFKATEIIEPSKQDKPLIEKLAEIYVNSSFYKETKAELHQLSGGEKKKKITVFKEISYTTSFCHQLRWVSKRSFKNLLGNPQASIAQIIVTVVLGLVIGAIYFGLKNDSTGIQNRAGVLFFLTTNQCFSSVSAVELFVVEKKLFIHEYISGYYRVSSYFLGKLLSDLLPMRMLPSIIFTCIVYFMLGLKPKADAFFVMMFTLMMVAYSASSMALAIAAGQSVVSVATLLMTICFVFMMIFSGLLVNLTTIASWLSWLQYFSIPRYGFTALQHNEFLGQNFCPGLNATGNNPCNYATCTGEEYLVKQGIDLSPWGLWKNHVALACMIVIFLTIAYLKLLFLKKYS
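material = IgMXP3 (ABCG2) plus far-red-tagged CCRF-Adr (ABCB1) cells | amount = 3 million cells/mL, equal mix of both lines | also added = JC-1 transporter substrate | dosing = one concentration, 6.6 µM final | schedule = 10 min at 25 °C | measured by = flow cytometric JC-1 green MFI at 530 nm | read-out basis = percent efflux inhibition, scaled nicardipine 100% to DMSO 0%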
Arbovirus anti – antivirals against arbovirus infection; arbovirus infection cell-based antiviral screen; inhibition, % at 10 µM; hit rate 0.37% among 200,000; in the data active = inhibition above about 30%
RAM inhibit – blocks the yeast RAM network | S. cerevisiae dse1pr::URA3 reporter, 5-FOA growth OD615, 2 d; analog-sensitive cbk1-as2 kinase mutant strain | inhibition, % at 50 µM | hit rate 1.8% among 190,000 | AID 868;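 active = inhibition above a set limit, 3 SD over mean compound inhibition, cut at about 8.4% in these data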;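 also: 0% = DMSO-only wells with no growth and 100% = 10 µM 1-NA-PP1 full growth; inhibition rescues growth on 5-FOA so higher OD means more RAM inhibition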
ABCB1 inh – human ABCB1 inhibition, ABCG2 as counter-screen; CCRF-Adr cells, JC-1 efflux, flow cytometry; hit rate 0.067% among 190,000; inhibition, % at 6.6 µM; in the data active = inhibition above about 40%;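 also: 0% = vehicle and 100% = reference inhibitor; higher value means more JC-1 retained so stronger ABCB1 efflux block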
RAM 5-FOA – RAM network inhibition, efflux-deficient strain; 1,200 tested, under 10 active; shares compounds with RAM inhibit; S. cerevisiae efflux-deficient reporter strain, 5-FOA growth OD615, 2 days; max inhibition, %; call rule not given here;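 also: plate controls were vehicle for no effect and reference inhibitor for full effect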
ABCB1 confirm – confirmation of human ABCB1 transporter inhibitors, ABCG2 counter-screen | shares compounds with ABCG2 inh | CCRF-Adr cells, JC-1 efflux, flow cytometry | inhibition, % at 6.6 µM | hit rate 7% among 270;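 active = inhibition of pump activity above 50%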;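 also: 0% = DMSO and 100% = nicardipine full pump inhibition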
ABCG2 single pt – inhibits human ABCG2 efflux, confirmed at single point. shares compounds with ABCG2 inh. IgMXP3 cells, JC-1 efflux, flow cytometry. inhibition, % at 6.6 µM. hit rate 6% among 270. AID 1453;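 active = inhibition above 50%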;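 also: 0% = DMSO wells and 100% = nicardipine pump inhibitor wells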
IgMXP3 fluor – compound fluoresces at 488/530 nm in IgMXP3 cells | shares compounds with ABCG2 inh | compound autofluorescence 488/530 nm, flow; stronger effect = higher value | fluorescence at 6.6 µM | hit rate 30% among 270;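 active = fluorescence in ABCG2-expressing cells above the plate's control-well mean plus 3 SD, cut at about 15 in these data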;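 also: median cell fluorescence with compound minus that of DMSO-treated control cells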
CCRF autofluor – CCRF-Adr autofluorescence flag for ABCB1 confirmation; shares compounds with ABCG2 inh; CCRF-Adr cells, compound autofluorescence 488/530 nm, flow cytometry; stronger effect = higher value; fluorescence at 6.6 µM; hit rate 30% among 270;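 active = fluorescence beyond the plate control mean plus 3 SD, with a fluorescence-to-maximum score over 2, cut at about 25 in these data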
* = called active by the depositor; . = not tested or not shown; + = active, no number. The list is not random: actives were taken first. Their share in the collection is about 2.3%.

SMILES	ABCG2 inh	Arbovirus anti	RAM inhibit	ABCB1 inh	ABCB1 confirm	ABCG2 single pt	IgMXP3 fluor	CCRF autofluor	others
O=C(CNC(=O)c1ccccc1)Nc1cccc(C(F)(F)F)c1	+	0	2	.	2	13	73*	33*
C=CCn1c(COc2ccc3c(c2)CCCC3)nnc1SCC(=O)Nc1cccc(SC)c1	2	-38	15*	1	.	.	.	.	RAM 5-FOA=4
CCCC(=O)Oc1c(S(=O)(=O)c2ccc(C)cc2)c(C)nn1C(C)(C)C	2	-4	12*	1	.	.	.	.	RAM 5-FOA=2
COc1cc(/C(C#N)=C/c2cccc3ccccc23)c([N+](=O)[O-])cc1OC	7	-23	3	2	.	.	.	.
Cc1cc(NC(=O)COC(=O)C2CCC2)no1	0	13	1	0	.	.	.	.
O=C(CN(C(=O)CCC(=O)Nc1ccccn1)c1ccc2c(c1)OCCO2)NCCc1ccccc1	2	7	15*	0	.	.	.	.	RAM 5-FOA=1
COc1cccc(NC(=O)NCc2ccccc2F)c1	8	-4	0	-1	.	.	.	.
COc1ccc2nc(SCc3ccccc3C)nc(C)c2c1	90*	5	5	2	6	45	16*	7.1
CCCN1C(=O)/C(=C/C=C2\N(CC)c3ccccc3C2(C)C)SC1=S	46	-1	6	70*	19	-13	96*	193*
COc1cc(OC)cc(C(=O)N[C@H](C(=O)Nc2nc(-c3cc(OC)ccc3OC)cs2)C(C)C)c1	47	-8	5	5	6	35	-1.8	-3.8
Cc1cc(CNC(=O)c2cc(COc3c(F)cccc3F)on2)nn1C	8	2	4	1	.	.	.	.
CN(CCCOc1ccccc1Br)Cc1ccccc1	0	-8	0	56*	-6	-9	112*	26*
COc1cc(NC(=O)CSc2nnnn2Cc2ccc3c(c2)OCO3)cc(OC)c1	0	-9	6	0	.	.	.	.
Cc1ccccc1-c1nc2sc3c(c2c(=O)o1)CCC3	6	9	2	0	.	.	.	.
COc1ccc(NS(=O)(=O)c2cc(NC(=O)Cc3cccs3)ccc2C)cc1	-2	-6	4	0	.	.	.	.
Cc1ccc2cc(C)c3nnc(SCC(=O)c4cccs4)n3c2c1C	0	-3	2	0	.	.	.	.
CCOC(=O)CSc1nc2cc(C)cc(C)c2cc1C#N	99*	-4	2	2	1	16	61*	0.71
CC(=O)Nc1ccc(Nc2ccc(S(=O)(=O)C(F)(F)F)cc2[N+](=O)[O-])cc1	92*	11	0	1	1	55*	-2.2	-4.4
CCOc1ccc(NC(=O)c2cccc3c2C(=O)N(CCOC)C3)cc1	82*	4	3	3	9	52*	7.4	12
COc1ccc(Nc2nc(S(=O)(=O)c3ccc(C)cc3)c(Cl)s2)cc1	8	-23	6	0	.	.	.	.
COc1ccc(Cl)cc1NC(=O)COC(=O)CCCN1C(=O)c2ccccc2C1=O	3	-6	7	2	1	20	-1.4	0.16
COc1ccccc1NC(=O)/C(=C/c1cccc([N+](=O)[O-])c1)c1ccccc1	57	2	11*	3	-1	24	4.8	13
CN(C)c1nc(N)nc(CSc2nc3c(c(=O)n(C)c(=O)n3C)n2Cc2ccccc2F)n1	16	3	1	1	.	.	.	.
Cc1cc(N2CCCCC2)ccc1[N+](=O)[O-]	84*	2	0	2	1	8	0.76	2.4
COc1ccc(C2/C(=C(/O)c3ccccc3)C(=O)C(=O)N2CCN2CCOCC2)c(OC)c1 (stereo not drawn)	4	5	0	0	.	.	.	.
SMILES	ABCG2 inh	Arbovirus anti	RAM inhibit	ABCB1 inh	ABCB1 confirm	ABCG2 single pt	IgMXP3 fluor	CCRF autofluor	others
COc1ccc(NC(=O)CN2CCN(C3c4ccccc4-c4ccccc43)CC2)c(OC)c1	76	-7	0	22	35	25	-0.44	-0.39
O=C(c1sc(N2CCOCC2)nc1-c1ccccc1)N1CCCCC1	0	-7	1	0	.	.	.	.
O=C(c1ccco1)N1CCN(c2nc(C3CC3)nc3sc4c(c23)CCCC4)CC1	3	-25	-1	3	.	.	.	.
COc1ccc(N2CCN(C(=O)c3ccc(NS(=O)(=O)c4ccccc4)cc3)CC2)cc1	83*	13	2	1	4	4	63*	24
CCOc1cc(C2NN=C(c3ccccc3)S2)ccc1OCc1ccccc1Cl (stereo not drawn)	4	-8	13*	1	.	.	.	.	RAM 5-FOA=4
CN(C)c1nc(OCCNC(=O)COc2ccc(Cl)cc2Cl)nc(N(C)C)n1	28	8	2	61*	37	41	-2.3	-5.1
CCOC(=O)C1=C(CC)Nc2ccccc2N=C1NC(=O)c1cc(S(=O)(=O)N(C)C)ccc1Cl	2	8	13*	0	.	.	.	.	RAM 5-FOA=4
COc1cccc(CSc2nnc(-c3ccco3)n2C)c1	4	0	1	1	.	.	.	.
CCOc1nc(-c2ccccc2)ccc1-c1noc(COC)n1	76	-4	1	1	-1	27	4	3.8
Cc1cc2[nH]c3ccccc3c2c(C)n1	0	-9	5	0	.	.	.	.
OCCC#Cc1ccc(CN2CCN(Cc3ccccc3)C(CCO)C2)cc1 (stereo not drawn)	89*	1	1	14	3	4	4.3	13
CCCCN1C(=O)/C(=C/C=C2\Oc3ccccc3N2CC)SC1=S	89*	-6	6	39	23	11	162*	423*
CCOc1cc(N2CCOCC2)c(OCC)cc1NC(=O)COC(=O)c1cc(C)cc(C)c1	106*	-7	1	4	9	45	-2	-4.3
O=C1S/C(=C/c2ccc(N3CCOCC3)o2)C(=O)N1Cc1ccc(F)cc1	111*	-36	2	7	5	-10	196*	41*
Cc1ccccc1OCC(=O)N1CCCc2ccccc21	10	-4	0	2	.	.	.	.
COc1ccc(NC(=O)CCC2CCCCC2)cc1S(=O)(=O)N1CCCCC1	81*	3	6	2	26	9	8	11
C/C(=C\C(=O)c1ccncc1)Nc1ccccc1O	5	-14	1	1	.	.	.	.
Cc1ccn2c(C(=O)CSc3ccccc3)c(C)nc2c1	4	2	1	1	.	.	.	.
CCCCC1CCC(c2nc(-c3cccnc3)no2)CC1 (stereo not drawn)	3	12	-2	1	.	.	.	.
Cc1nnc(NC(=O)Nc2cccc(Cl)c2)s1	7	23	3	0	.	.	.	.
